Compounds with a hit are over-represented: about 2.3% of the library has one in this group of screens.
Yeast superoxide – caloric restriction mimetics inhibiting age-related superoxide in yeast; AID 2690; superoxide response (% of plate mean), % at 10 µM; 330,000 tested, 0.18% active; S. cerevisiae aged cells, superoxide DHE fluorescence; stronger effect = lower value;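 active = superoxide response under a set limit, about three screen SD below normal, cut at about 65% in these data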;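 also: yeast aged for seven days with compound at 30 °C before DHE staining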
TRPC4 act – opens the mouse TRPC4 cation channel | Q9QUQ5 | HEK293 TRPC4beta/mu-opioid, Fluo4 calcium fluorescence; stronger effect = higher value | B-score at 10 µM | 310,000 tested, 0.49% active | AID 2237;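 active = B-score above 5 SD of library B-scores, and initial fluorescence ratio not above library mean plus 5 SD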;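 also: positive B-score marks a calcium rise read as TRPC4 activation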
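Test system: HEK293 cells stably co-expressing mouse TRPC4beta and mu-opioid receptor | Schedule: Fluo4 dye loading 45 min at room temperature, 110 s recording | Measured by: Kinetic Fluo4 calcium fluorescence, 5 s baseline at 1 Hz | Evaluation: B score of integrated ratio | Controls: Buffer (low) and maximal DAMGO (high)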
TRPC4 inh – TRPC4 (mouse) channel inhibition; Q9QUQ5; HEK293 TRPC4beta/mu-opioid, DAMGO-evoked Fluo4 calcium flux; stronger effect = lower value; B-score at 10 µM; 300,000 tested, 0.39% active; AID 2247;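 active = B-score over 3 SD under the library average, no early fluorescence shift, positive overall ratio signal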
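Assay system – HEK293 line stably carrying TRPC4beta and mu-opioid receptor · Doses – single dose · Detection – Fluo4 calcium-dye fluorescence, kinetic read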
TRPC6 act – mouse TRPC6 channel activation; B-score at 10 µM; HEK293-TRPC6 membrane potential dye fluorescence; stronger effect = higher value; 310,000 tested, 0.13% active; Q61143;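 active = B-score of the integrated fluorescence ratio above library mean plus 3 SD, and starting fluorescence ratio within library mean plus 5 SD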;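 also: higher score means more depolarization so channel activation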
TRPC6 inh – blocks the mouse TRPC6 cation channel; Q61143; HEK293-TRPC6, membrane potential dye, ACh-evoked depolarization; stronger effect = lower value; B-score at 10 µM; 310,000 tested, 1.1% active; AID 2553;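 active = B-score under library mean minus 3 SD, initial fluorescence not abnormally high, positive integrated signal ratio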;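 also: B-score derived from integrated fluorescence ratio over the kinetic read; more negative B-score means stronger inhibition of depolarization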
TRPC4 PAM – allosterically enhances the mouse TRPC4 cation channel. HEK293 TRPC4beta/mu-opioid, DAMGO EC20, Fluo-4 Ca2+ flux; stronger effect = higher value. Q9QUQ5. B-score at 10 µM. AID 2227. 310,000 tested, 0.42% active;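 active = B-score of calcium response area above 5 SD of library B-scores, with initial fluorescence ratio within 5 SD of library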
TRPC4 sel inh 2 – mouse TRPC4 off-target activity of TRPC6 inhibitors, second screen | 920 tested, 42% active | AID 2776 | inhibition, % at 10 µM | shares compounds with TRPC6 inh | HEK293 TRPC4/MOR, membrane potential dye fluorescence; channel activated by saturating DAMGO dose;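 active = compounds whose fluorescence signal differed from control wells by over 3 SD, either direction, in both duplicate plates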
TRPC4 spec – tests whether TRPC6 inhibitors also affect mouse TRPC4. activity change, negative = inhibition, % at 10 µM. 920 tested, 61% active. AID 2777. HEK293 TRPC4/mu-opioid, membrane potential fluorescence. shares compounds with TRPC6 inh;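 active = rise or fall in signal beyond 3 SD of buffer-only wells in both replicate plates, either sign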;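 also: integrated kinetic ratio of fluorescence range over baseline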
HEK293 MPD ctr 2-1 – second counter-screen for TRPC6 inhibitors: parental HEK293 cells; shares compounds with TRPC6 inh; parental HEK293 membrane potential dye fluorescence; maximal acetylcholine challenge after compound addition; signal change vs control, % at 10 µM; 920 tested, 31% active; AID 2779;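 active = membrane potential signal moving either way by over 3 SD of the maximum-effect control, in both duplicate plates, meaning non-specific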
HEK293 MPD ctr-1 – parental HEK293 nonspecific activity of TRPC6 inhibitors. parental HEK293 membrane potential dye fluorescence. shares compounds with TRPC6 inh. 920 tested, 60% active. membrane potential signal change, % at 10 µM;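 active = membrane potential signal shifting up or down by more than 3 SD of buffer-only wells, on both duplicate plates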
HEK293 MPD ctr-2 – counter-screen for TRPC6 modulators: effect in parental HEK293 cells. 2,400 tested, 51% active. membrane potential dye fluorescence. shares compounds with TRPC6 inh. AID 488924. membrane potential signal change, % at 10 µM;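 active = membrane potential signal moves up or down beyond 5 SD from buffer-only wells, on both duplicate plates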
HEK293 MPD ctr 2-2 – parental HEK293 nonspecific activity of TRPC6 modulators, second screen. shares compounds with TRPC6 inh. inhibition, % at 10 µM. 2,400 tested, 14% active. AID 488926. membrane potential dye fluorescence; after compound, maximal acetylcholine stimulation;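 active = membrane potential signal drops by more than 5 SD from the mean control signal, in both duplicate plates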
TRPC4/MOR mod – mouse TRPC4 off-target activity of TRPC6 modulators. shares compounds with TRPC6 inh. HEK293 TRPC4/mu-opioid, membrane potential fluorescence. percent change from control (negative = decrease, positive = increase), % at 10 µM. 2,400 tested, 69% active. AID 488927;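 active = membrane potential signal moved up or down beyond 5 SD of buffer control wells, in both duplicate plates, actives on both sides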
TRPC4/MOR inh 2 – second check of whether TRPC6 modulators also affect mouse TRPC4. shares compounds with TRPC6 inh. HEK293 TRPC4/mu-opioid, membrane potential dye fluorescence; stimulated with maximal-effect DAMGO. inhibition, % at 10 µM. 2,400 tested, 55% active. AID 488928;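 active = drop in membrane potential signal beyond 5 SD of the control wells in both duplicate plates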;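 also: TRPC4 counter screen for TRPC6 hits run under conditions tuned for TRPC6 not TRPC4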
TRPC6 inh conf – confirmation of mouse TRPC6 inhibitors; HEK293-TRPC6, membrane potential dye, ACh-evoked depolarization; shares compounds with TRPC6 inh; inhibition, % at 10 µM; AID 488960; 3,300 tested, 43% active;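 active = fluorescence ratio falls more than 5 SD below the full-stimulation control mean, in both duplicate runs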;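 also: integrated fluorescence ratio of peak minus minimum over baseline after agonist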
TRPC6 act confirm – mouse TRPC6 activator confirmation | shares compounds with TRPC6 inh | HEK293-TRPC6 membrane potential dye fluorescence, FDSS | activation, % at 10 µM | 2,800 tested, 11% active | AID 488961;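 active = ratio signal rise beyond 5 SD above unstimulated control wells' mean, seen in both duplicate runs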
Hits are given with their value; 0 = inactive; - = not tested or not shown.

SMILES	Yeast superoxide	TRPC4 act	TRPC4 inh	TRPC6 act	TRPC6 inh	TRPC4 PAM	HEK293 MPD ctr-2	HEK293 MPD ctr 2-2	TRPC4/MOR mod	TRPC4/MOR inh 2	TRPC6 inh conf	TRPC6 act confirm	others
Cc1[nH]n(-c2ccccc2)c(=O)c1/C=N/NC(=O)c1ccc(O)cc1O	0	0	0	0	0	0	-	-	-	-	-	-
O=C(Nc1ccc(N2CCCC2)cc1)c1ccc(Br)o1	0	0	0	0	0	0	-	-	-	-	-	-
CC(C)(C)C1CCc2c(sc3ncn(N)c(=N)c23)C1 (stereo not given)	0	0	0	0	-6.5	0	0	0	-16%	67%	46%	0
Cc1cc(/C=C2\SC(=S)NC2=O)c(C)n1-c1cccc(O)c1	0	0	0	14	0	0	568%	0	85%	45%	0	174%
CC(C)c1ccc(S(=O)(=O)/N=C2\C=C(NS(=O)(=O)c3ccccc3)C(=O)c3ccccc32)cc1	0	0	-13	0	-5.26	0	-169.5%	64.0%	-30.5%	80.0%	68.5%	0
CC(C)(C)N(Cc1ccccc1)C(=O)c1ccc(Cl)cc1[N+](=O)[O-]	0	0	0	0	-6.5	0	0	0	0	0	0	0
COc1ccc(Cl)cc1NC(=O)c1nnn(CC(=O)Nc2cc(C)cc(C)c2)c1N	0	0	0	0	0	0	-	-	-	-	-	-
CCCS(=O)(=O)N1CCc2cc(OC)c(OC)cc2C1	0	0	0	0	0	0	-	-	-	-	-	-
CCOc1ccc(N(C)S(=O)(=O)c2ccc3[nH]cc(C(=O)NCC(OC)OC)c(=O)c3c2)cc1	0	0	0	0	-5.49	0	0	0	0	0	0	0
COCc1cc(C)nc(SCC[N+](C)(C)CC(=O)Nc2cccc(C)c2)c1C#N	0	0	0	0	-7	0	-	-	-	-	0	0	TRPC4 sel inh 2=0;TRPC4 spec=-13%;HEK293 MPD ctr 2-1=0;HEK293 MPD ctr-1=-170%
CC1CC(OC(=O)C(O)c2ccccc2)CC(C)(C)N1C (stereo not given)	0	0	0	0	-5.7	0	0	0	8.5%	0	56%	0
CN1CCN(c2ccccc2NC(=O)c2cc3ccccc3o2)CC1	0	0	0	0	-13	0	-	-	-	-	72%	0	TRPC4 sel inh 2=25%;TRPC4 spec=-22%;HEK293 MPD ctr 2-1=0;HEK293 MPD ctr-1=-212%
Nc1[nH]n2c(=O)cc(-c3ccccc3)nc2c1N=Nc1ccccc1	0	0	0	0	-8	0	-	-	-	-	77%	0	TRPC4 sel inh 2=50%;TRPC4 spec=-20%;HEK293 MPD ctr 2-1=0;HEK293 MPD ctr-1=-316%
CCOc1ccccc1-n1nnnc1SCC(=O)N1CCCC1=O	0	-	-	-	-	-	-	-	-	-	-	-
CC(OC(=O)c1cc[n+]([O-])cc1)C(=O)Nc1ccc(C(N)=O)cc1 (stereo not given)	0	-	-	-	-	-	-	-	-	-	-	-
CCCCOc1ccc(C(=O)Nc2ccc(CN3CCOCC3)cc2)cc1	0	0	0	0	0	0	-	-	-	-	-	-
CC[N+](C)(CC)CCC(c1ccccc1)C1CCCCC1 (stereo not given)	0	0	0	0	-9.59	0	-	-	-	-	81.2%	0	TRPC4 sel inh 2=0;TRPC4 spec=0;HEK293 MPD ctr 2-1=-16.0%;HEK293 MPD ctr-1=0
C[C@H]1CC[C@H]2C(=O)N3[C@H](c4ccccc4Br)[C@@H](C)CC[C@H]3C(=O)N2[C@@H]1c1ccccc1Br	0	0	0	0	0	0	-	-	-	-	-	-
CN(c1ccccc1)S(=O)(=O)c1ccc(C(=O)NNC(=O)c2ccccc2)cc1	0	-	-	-	-	-	-	-	-	-	-	-
COC(=O)NCC(c1cccnc1)N1CCN(c2ccccc2F)CC1 (stereo not given)	0	0	0	0	0	0	-	-	-	-	-	-
CN1CCc2c(sc(NC(=O)c3ccc(S(=O)(=O)N4CCCCCC4)cc3)c2C(N)=O)C1	0	0	0	0	-6.5	0	0	0	-69%	0	0	0
CCOC(=O)c1cnc2c(C)cc(C)cc2c1NCCCN1CCOCC1	0	0	0	0	-8.8	0	-	-	-	-	65%	0	TRPC4 sel inh 2=70%;TRPC4 spec=0;HEK293 MPD ctr 2-1=-14%;HEK293 MPD ctr-1=0
O=C(O)c1ccccc1N/N=C/c1cc(Br)cc(Br)c1O	0	0	-9	0	-6.5	0	0	0	-11%	74%	0	0
O=C(c1ccccn1)N1CCN(C(=O)c2ccccn2)CC1	0	0	0	0	0	0	-	-	-	-	-	-
Cn1nc(-c2ccc(C(=O)Nc3cccnc3)cc2)c2ccccc2c1=O	0	0	0	0	0	0	-	-	-	-	-	-
SMILES	Yeast superoxide	TRPC4 act	TRPC4 inh	TRPC6 act	TRPC6 inh	TRPC4 PAM	HEK293 MPD ctr-2	HEK293 MPD ctr 2-2	TRPC4/MOR mod	TRPC4/MOR inh 2	TRPC6 inh conf	TRPC6 act confirm	others
COc1ccc(-c2nsc3c(N4CCCCC4)ncnc23)cc1	0	0	0	0	0	0	-	-	-	-	-	-
COc1ccc(-c2cc(C(=O)O)c3c(C)nn(-c4ccccn4)c3n2)cc1	0	0	0	0	0	0	-	-	-	-	-	-
CCOC(=O)c1ccc(NC(=O)c2cc(C)nc3ccccc23)cc1	0	0	0	0	0	0	-	-	-	-	-	-
CN(C)S(=O)(=O)c1ccc(C(=O)OCC(=O)NC(=O)NC2CCCC2)cc1	0	-	-	-	-	-	-	-	-	-	-	-
FC(F)(F)c1cnc(NNC(=S)Nc2ccc(Cl)cc2)c(Cl)c1	0	0	0	0	0	0	-	-	-	-	-	-
CN(C)CCNC(=O)/C(=C/c1ccc(-c2ccc(Cl)cc2Cl)o1)NC(=O)c1ccccc1	0	0	0	0	0	0	-	-	-	-	-	-
COc1ccc(Nc2cc(C)nc3c(C)cccc23)cc1OC	0	0	0	0	-5	0	-145%	0	-30%	55%	44%	0
